The values that follow come from ChEMBL document CHEMBL2396655, “Design, synthesis, and biological evaluation of (E)-N-aryl-2-arylethenesulfonamide analogues as potent and orally bioavailable microtubule-targeted anticancer agents” (J Med Chem, 2013).

One experiment relates to K562. Description: Cytotoxicity against human K562 cells after 96 hrs by trypan blue exclusion assay. Type of experiment: functional, cell-based. The conditions noted are these: for IC50: K562, 96 h. The method in brief: (§1)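 Cells were grown in DMEM or RPMI with 10% FBS and plated at 2.5×10⁴ cells/well in 12-well dishes. Compounds were added 24 h later at various concentrations. After 96 h, viable cells were counted by trypan blue exclusion from duplicate wells. Results are the mean of two independent experiments.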

A further experiment relates to DU-145. Description: Cytotoxicity against human DU145 cells after 96 hrs by trypan blue exclusion assay. It is filed as functional, cell-based. The following applies: for IC50: DU-145, 96 h. In outline:
as §1

Molecules are shown by their SMILES.

As usually defined, the IC50 is the concentration that gives 50% inhibition. On to `COc1ccc(/C=C/S(=O)(=O)Nc2ccc(F)cc2)cc1`, for which, in the experiment with K562, the Activity result was “Dose-dependent effect” and half-maximal inhibition (IC50) was put at 10 µM. In the experiment on DU-145, the Activity entry was “Dose-dependent effect” and the IC50 was 10 µM.

As to `COc1ccc(NS(=O)(=O)/C=C/c2c(OC)cc(O)cc2OC)cc1`, the Activity result with K562 and in the experiment on DU-145 was “Dose-dependent effect” in each case. The IC50 in the experiment with K562 and in the experiment with DU-145 was 10 µM each time.

As for `COc1cc(OC)c(/C=C/S(=O)(=O)Nc2cc([N+](=O)[O-])c(OC)c([N+](=O)[O-])c2)c(OC)c1`, the Activity result in the experiment with K562 and in the experiment with DU-145 was “Dose-dependent effect” each time. The IC50 with K562 and in the experiment with DU-145 was 10 µM throughout.

As for `O=S(=O)(/C=C/c1ccc(Br)cc1)Nc1ccc(F)cc1`, in the experiment on K562, the Activity result was “Dose-dependent effect” and the IC50 came to 10 µM. Besides, in the experiment on DU-145, the Activity result was “Dose-dependent effect” and the IC50 was determined as 10 µM.

As to `COC(=O)C(C)Nc1cc(NS(=O)(=O)/C=C/c2c(OC)cc(OC)cc2OC)ccc1OC` (stereo not drawn), in the experiment with K562, the Activity result is “Dose-dependent effect” and the IC50 stood at 0.3 µM. Moreover, in the experiment with DU-145, the Activity result is “Dose-dependent effect” and the IC50 is 0.1 µM.

With `COc1ccc(NS(=O)(=O)/C=C/c2ccc(OC)cc2OC)cc1`, in the experiment with K562, the Activity entry was “Dose-dependent effect” and the IC50 is 15 µM. Moreover, in the experiment with DU-145, the Activity entry is “Dose-dependent effect” and inhibition was half-maximal at 15 µM (IC50).

With `COc1cc(OC)c(/C=C/S(=O)(=O)Nc2ccc(F)c(N)c2)c(OC)c1`, the Activity result in the experiment on K562 and with DU-145 was “Dose-dependent effect” in each case. In addition, the IC50 in the experiment on K562 was 5 µM; in the experiment on DU-145, 10 µM.

Turning to `COC(=O)C(C)(C)Nc1cc(NS(=O)(=O)/C=C/c2c(OC)cc(OC)cc2OC)ccc1OC`, the Activity result in the experiment on K562 and in the experiment with DU-145 was “Dose-dependent effect” in each case. In addition, the results for the IC50 with K562 and in the experiment with DU-145 were 0.3 µM and 0.2 µM, respectively.

On to `COc1ccc(NS(=O)(=O)/C=C/c2c(F)c(F)c(F)c(F)c2F)cc1`, for which the Activity entry with K562 and in the experiment with DU-145 was “Dose-dependent effect” in each case. Moreover, the IC50 in the experiment on K562 was 5 µM; with DU-145 it was 10 µM.

On to `COc1cc(OC)c(/C=C/S(=O)(=O)Nc2ccc(OC)c(F)c2)c(OC)c1`, for which, in the experiment with K562, the Activity result was “Dose-dependent effect” and the IC50 was found to be 0.075 µM. Moreover, in the experiment with DU-145, the Activity entry is “Dose-dependent effect” and the IC50 is 0.2 µM.

Consider `COc1ccc(NS(=O)(=O)/C=C/c2cc(OC)c(OC)c(OC)c2)cc1[N+](=O)[O-]`, for which the Activity result with K562 and in the experiment on DU-145 was “Dose-dependent effect” each time. The IC50 with K562 and in the experiment with DU-145 was 75 µM each time.

As for `O=S(=O)(/C=C/c1ccccc1)Nc1ccccc1`, in the experiment with K562, the Activity result was “Dose-dependent effect” and the IC50 was 10 µM. Also, in the experiment on DU-145, the Activity result is “Dose-dependent effect” and the IC50 was determined as 10 µM.

On to `COc1ccc(NS(=O)(=O)/C=C/c2c(OC)cc(OCCCC(=O)O)cc2OC)cc1[N+](=O)[O-]`, for which, in the experiment on K562, the Activity result is “Dose-dependent effect” and the IC50 amounted to 100 µM. Further, in the experiment with DU-145, the Activity entry was “Dose-dependent effect” and the IC50 came out at 100 µM.

`COc1ccc(NS(=O)(=O)/C=C/c2c(F)cc(F)cc2F)cc1`: in the experiment on K562, the Activity result was “Dose-dependent effect” and the IC50 was found to be 15 µM. Moreover, in the experiment with DU-145, the Activity entry is “Dose-dependent effect” and it took 75 µM to reach half-maximal inhibition (IC50).

For `COc1cc(OC)c(/C=C/S(=O)(=O)Nc2ccc(OC)c(OC(=O)C(C)(C)C3=C(C)C(=O)C=C(C)C3=O)c2)c(OC)c1`, the Activity entry with K562 and with DU-145 was “Dose-dependent effect” in each case. The IC50 was 0.008 µM with K562 and 0.009 µM with DU-145.

For the molecule `COC(=O)CNc1cc(NS(=O)(=O)/C=C/c2c(OC)cc(OC)cc2OC)ccc1OC`, in the experiment with K562, the Activity entry was “Dose-dependent effect” and the IC50 was 0.35 µM. Besides, in the experiment with DU-145, the Activity entry was “Dose-dependent effect” and the IC50 was 0.35 µM.

For `COc1ccc(/C=C/S(=O)(=O)Nc2ccc(OC)cc2)cc1`, in the experiment with K562, the Activity entry was “Dose-dependent effect” and the half-maximal inhibitory concentration (IC50) came out at 5 µM. For the same molecule, in the experiment with DU-145, the Activity entry is “Dose-dependent effect” and it took 5 µM to reach half-maximal inhibition (IC50).

For `COC(=O)C(Nc1cc(NS(=O)(=O)/C=C/c2c(OC)cc(OC)cc2OC)ccc1OC)c1ccccc1` (stereo not drawn), in the experiment with K562, the Activity entry was “Dose-dependent effect” and the IC50 is 2.5 µM. For the same molecule, in the experiment on DU-145, the Activity entry was “Dose-dependent effect” and the IC50 was found to be 2.5 µM.

For the molecule `COc1cc(OC)c(/C=C/S(=O)(=O)Nc2cc(N)c(OC)c(N)c2)c(OC)c1`, the Activity entry with K562 and in the experiment with DU-145 was “Dose-dependent effect” in each case. Besides, the IC50 worked out at 7.5 µM with K562 and 2.5 µM with DU-145.

For the molecule `COc1ccc(/C=C/S(=O)(=O)Nc2ccc(OC)c(F)c2)cc1`, in the experiment with K562, the Activity result was “Dose-dependent effect” and the IC50 was 1 µM. For the same molecule, in the experiment with DU-145, the Activity entry was “Dose-dependent effect” and the IC50 worked out at 5 µM.

Consider `COc1ccc(NS(=O)(=O)/C=C/c2c(F)c(F)c(F)c(F)c2F)cc1F`, for which, in the experiment on K562, the Activity result is “Dose-dependent effect” and the IC50 stood at 10 µM. In the experiment on DU-145, the Activity entry is “Dose-dependent effect” and the IC50 was 10 µM.

For the molecule `COC(=O)C(Nc1cc(NS(=O)(=O)/C=C/c2c(OC)cc(OC)cc2OC)ccc1OC)c1ccc(Br)cc1` (stereo not drawn), in the experiment with K562, the Activity result was “Dose-dependent effect” and half-maximal inhibition (IC50) was put at 1 µM. Also, in the experiment on DU-145, the Activity entry is “Dose-dependent effect” and half-maximal inhibition (IC50) required 7.5 µM.

On to `COc1ccc(/C=C/S(=O)(=O)Nc2c(F)c(F)c(F)c(F)c2F)cc1[N+](=O)[O-]`, for which, in the experiment on K562, the Activity entry was “Dose-dependent effect” and it took 75 µM to reach half-maximal inhibition (IC50). For the same molecule, in the experiment on DU-145, the Activity entry was “Dose-dependent effect” and the midpoint of inhibition, the IC50, lay at 100 µM.

As to `COc1ccc(NS(=O)(=O)/C=C/c2ccccc2OC)cc1`, the Activity entry in the experiment with K562 and in the experiment with DU-145 was “Dose-dependent effect” throughout. In addition, the IC50 in the experiment on K562 and in the experiment on DU-145 was 5 µM each time.

As for `COc1cc(OC)c(/C=C/S(=O)(=O)Nc2ccc(OC)c([N+](=O)[O-])c2)c(OC)c1`, in the experiment with K562, the Activity result is “Dose-dependent effect” and the IC50 was 1 µM. In the experiment with DU-145, the Activity result is “Dose-dependent effect” and the half-inhibitory concentration (IC50) was 2.5 µM.

Consider `COc1cc(OC)c(/C=C/S(=O)(=O)Nc2ccc(F)c([N+](=O)[O-])c2)c(OC)c1`, for which the Activity result with K562 and in the experiment on DU-145 was “Dose-dependent effect” each time. The 50% inhibitory concentration (IC50) in the experiment on K562 was 75 µM; in the experiment with DU-145, 100 µM.

In the case of `COc1cc(OC)c(/C=C/S(=O)(=O)Nc2ccc(OC)c(OP(=O)(O)O)c2)c(OC)c1`, in the experiment on K562, the Activity entry is “Dose-dependent effect” and the IC50 was found to be 0.0075 µM. Also, in the experiment on DU-145, the Activity entry is “Dose-dependent effect” and it took 0.04 µM to reach half-maximal inhibition (IC50).

With `COc1ccc(NS(=O)(=O)/C=C/c2c(F)c(F)c(F)c(F)c2F)cc1[N+](=O)[O-]`, in the experiment with K562, the Activity result was “Dose-dependent effect” and 100 µM corresponded to half-maximal inhibition (IC50). In the experiment with DU-145, the Activity result is “Dose-dependent effect” and the 50% inhibitory concentration (IC50) stood at 100 µM.

Consider `COc1ccc(NS(=O)(=O)/C=C/c2c(F)c(F)c(F)c(F)c2F)cc1N`, for which, in the experiment with K562, the Activity result was “Dose-dependent effect” and the half-inhibitory concentration (IC50) stood at 75 µM. For the same molecule, in the experiment with DU-145, the Activity entry was “Dose-dependent effect” and the IC50 was determined as 75 µM.

In the case of `COC(=O)C(Nc1cc(NS(=O)(=O)/C=C/c2c(OC)cc(OC)cc2OC)ccc1OC)c1ccc(F)cc1` (stereo not drawn), in the experiment with K562, the Activity entry was “Dose-dependent effect” and the IC50 is 2.5 µM. For the same molecule, in the experiment with DU-145, the Activity result is “Dose-dependent effect” and half-maximal inhibition (IC50) required 2.5 µM.

As for `COc1ccc(/C=C/S(=O)(=O)Nc2c(OC)cc(OC)cc2OC)cc1`, the Activity entry in the experiment with K562 and with DU-145 was “Dose-dependent effect” in each case. The values for the IC50 in the experiment on K562 and in the experiment with DU-145 were 2.5 µM and 7.5 µM, respectively.

Take `COC(=O)C(Nc1cc(NS(=O)(=O)/C=C/c2c(OC)cc(OC)cc2OC)ccc1OC)c1ccc(Cl)cc1` (stereo not drawn): in the experiment on K562, the Activity entry was “Dose-dependent effect” and the IC50 was determined as 2.5 µM. Also, in the experiment with DU-145, the Activity result is “Dose-dependent effect” and the midpoint of inhibition, the IC50, lay at 5 µM.

For the molecule `COc1ccc(/C=C/S(=O)(=O)Nc2c(F)c(F)c(F)c(F)c2F)cc1N`, in the experiment on K562, the Activity result is “Dose-dependent effect” and 35 µM corresponded to half-maximal inhibition (IC50). In addition, in the experiment with DU-145, the Activity result was “Dose-dependent effect” and inhibition was half-maximal at 35 µM (IC50).

Regarding `O=S(=O)(/C=C/c1c(F)c(F)c(F)c(F)c1F)Nc1c(F)c(F)c(F)c(F)c1F`, in the experiment on K562, the Activity result is “Dose-dependent effect” and the 50% inhibitory concentration (IC50) was 35 µM. Besides, in the experiment on DU-145, the Activity result was “Dose-dependent effect” and the IC50 was 35 µM.

Regarding `COc1ccc(NS(=O)(=O)/C=C/c2c(OC)cc(OCCCC(=O)O)cc2OC)cc1N`, in the experiment with K562, the Activity result is “Dose-dependent effect” and the IC50 was determined as 10 µM. In addition, in the experiment with DU-145, the Activity entry is “Dose-dependent effect” and the IC50 is 10 µM.

For the molecule `COc1ccc(NS(=O)(=O)/C=C/c2c(OC)cc(OCCCC(=O)O)cc2OC)cc1O`, in the experiment on K562, the Activity result was “Dose-dependent effect” and it took 10 µM to reach half-maximal inhibition (IC50). In the experiment with DU-145, the Activity entry is “Dose-dependent effect” and half-maximal inhibition (IC50) was put at 10 µM.

Turning to `COc1ccc(NS(=O)(=O)/C=C/c2c(OC)cccc2OC)cc1`, in the experiment on K562, the Activity entry is “Dose-dependent effect” and half-maximal inhibition (IC50) required 5 µM. Moreover, in the experiment on DU-145, the Activity entry is “Dose-dependent effect” and the IC50 came to 0.375 µM.
